# OX1R antag-1: blocks the human orexin 1 receptor; inhibition, % at 5 µM; O43613; CHO/OX1R cells, Fluo-8 calcium fluorescence, orexin A; 0.43% of 330,000 active;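 active means inhibition above its plate's threshold, mean inhibition of all tested compounds on the plate plus 3 SD, cut at about 37% in these data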
# Target sequence (O43613 whole entry, looked up): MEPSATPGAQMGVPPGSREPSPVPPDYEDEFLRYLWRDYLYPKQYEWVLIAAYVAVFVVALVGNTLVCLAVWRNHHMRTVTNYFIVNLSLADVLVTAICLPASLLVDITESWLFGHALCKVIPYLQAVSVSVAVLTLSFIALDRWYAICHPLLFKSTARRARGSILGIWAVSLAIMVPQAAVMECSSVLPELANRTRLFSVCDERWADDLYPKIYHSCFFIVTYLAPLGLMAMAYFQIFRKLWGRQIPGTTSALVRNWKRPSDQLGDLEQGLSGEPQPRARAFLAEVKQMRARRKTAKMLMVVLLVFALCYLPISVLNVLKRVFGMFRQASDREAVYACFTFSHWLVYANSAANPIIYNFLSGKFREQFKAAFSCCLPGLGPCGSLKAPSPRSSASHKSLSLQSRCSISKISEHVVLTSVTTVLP
# OX1R antag-2: antagonists of human orexin 1 receptor (OX1R); 1.8% of 330,000 active; OX1R-expressing cells, FRET antagonist read-out; inhibition, % at 6.6 µM; in the data active means inhibition mostly above about 38%, no sharp cut-off; inactive means mostly below about 40%
# CHO parental Ca: counter-screen: ATP calcium response change in parental CHO cells; parental CHO-K1, ATP-induced calcium, Fluo-8 fluorescence; inhibition, % at 5.6 µM; 0.63% of 330,000 active; AID 463079;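 active means inhibition above that plate's mean sample inhibition plus 3 SD, cut at about 26% in these data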
#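 Assay system – parental CHO cells · Reagent – ATP stimulus · Detection – intracellular calcium via Fluo-8 no-wash fluorescent dye · Evaluation – percent inhibition of ATP-evoked calcium rise, normalized to controls · Controls – ATP wells versus no-ATP DMSO wells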
# TAAR1 ag: agonists of human TAAR1. activation, % at 3 µM. AID 624467. CHO RD-HGA16 TAAR1, Fluo-8 calcium fluorescence; vehicle wells 0%, saturating PEA agonist 100%. 0.99% of 360,000 active;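 active means activation above the mean activation of all test compounds in the run plus 3 SD, cut at about 38% in these data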
#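 System: CHO-derived RD-HGA16 cells with stable Gα16 and human TAAR1. Times: 17-24 h plating, Fluo-8 75 min 37 °C, 30 min RT. Measured by: calcium-sensitive Fluo-8 signal, excitation 470-495, emission 515-575 nm. Read-out basis: % activation relative to PEA EC100 response. Control set: DMSO and PEA EC100. Repeats: no replicates (n 1).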
# TAAR1 antag: human TAAR1 antagonism; Q96RJ0; CHO RD-HGA16 TAAR1, Fluo-8 calcium fluorescence, antagonist; inhibition, % at 3 µM; 1.5% of 360,000 active; AID 624466;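 active means inhibition above a per-plate cutoff, the mean inhibition of test compounds on that plate plus 3 SD, cut at about 49% in these data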
#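 System: CHO RD-HGA16 cells bearing hTAAR1. Reagent: EC80 β-phenethylamine stimulus. Schedule: seeding 17-24 h prior, 75-min 37 °C, 30-min RT dye loading. Signal: Fluo-8 intracellular calcium dye fluorescence, real-time kinetic reads. Read-out: % inhibition from peak post-agonist over basal fluorescence ratio. Benchmarks: vehicle wells and EC80 agonist wells. Replicates: n of 1.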
# GPR7 antag: antagonists of human GPR7 (neuropeptides B/W receptor 1); inhibition, % at 4.4 µM; P48145; 1.1% of 290,000 active; GPR7-expressing cells, fluorescence antagonist assay; in the data active means inhibition above about 16%, passing the limit was not always enough;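 further: cells stimulated with the agonist NPW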
# OX1R HTRF confirm: confirmation of human orexin 1 receptor antagonists, HTRF format; 49% of 1,800 active; OX1R-expressing cells, HTRF antagonist assay; inhibition, % at 6.6 µM; shares compounds with OX1R antag-2; in the data active means inhibition above about 55%;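 further: CHO cells expressing OX1R stimulated with orexin A at about EC80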
# CHO-K1 HTRF: signal in parental CHO-K1 cells, OX1R antagonist counter-screen. shares compounds with OX1R antag-2. HTRF counterscreen. inhibition, % at 6.6 µM. 48% of 1,800 active. AID 493232; in the data active means inhibition above about 17%
# Numbers stand for hits; – = inactive; · = no result given; ! = repeats disagree. Compounds with a hit are over-represented: about 4.6% of the library has one in this group of screens.
SMILES,OX1R antag-1,OX1R antag-2,CHO parental Ca,TAAR1 ag,TAAR1 antag,GPR7 antag,OX1R HTRF confirm,CHO-K1 HTRF
CSc1nsc(N/N=C/c2ccccc2)c1C#N,–,–,–,–,–,–,·,·
Cc1cc(C)nc(Nc2n[nH]c(-c3cccc4ccccc34)n2)n1,–,79.6,–,–,–,–,60.4,–
Cc1c(C(=O)O)sc2nc(-c3cccs3)cc(C(F)(F)F)c12,–,78,–,–,–,–,–,30
C[C@@H]1CN([C@@H](C)CO)C(=O)CCCn2nncc2CO[C@H]1CN(C)CC1CCCCC1,·,·,·,–,–,·,·,·
O=C(O)c1ccc(NC(=O)c2ccc3c(c2)C(=O)N(CC2CCCO2)C3=O)cc1 (configuration not stated),–,78,–,–,–,–,–,32
Cc1ccc(NC(=O)CN(C)S(=O)(=O)c2cccc3nsnc23)cc1,–,–,–,–,–,–,·,·
CC1CCc2nc(NC(=O)CSc3nc4ccccc4o3)sc2C1 (configuration not stated),–,89,–,–,–,–,–,–
O=C(NCCCn1cccn1)c1cc(COc2ccccc2)on1,·,·,·,–,–,·,·,·
O=C(NC1CCCCC1)C(c1ccccc1)n1c(=O)c(-c2ccco2)nc2ccccc21 (configuration not stated),·,·,·,–,–,·,·,·
Cc1ccc2nc3c(cc(C(=O)NCCCn4ccnc4)n3C)c(=O)n2c1,–,80,–,–,–,–,–,30
O=S(=O)(c1cccc2nsnc12)N1CCOCC1,–,92.0,–,–,–,–,–,38.2
CCCc1nnc(NC(=O)Cn2c(=O)oc3ccccc32)s1,–,–,–,–,–,–,·,·
O=C(Nc1ccc(Cl)c(C(F)(F)F)c1)[C@@H]1CC=C[C@@H]2CCN(Cc3ccccc3)C(=O)[C@@H]21,–,84.1,–,–,–,·,85.3,–
CCCc1cc(=O)oc2c(CN3CCCC3)c(O)ccc12,–,94.4,–,–,–,–,–,–
CCCCNc1ccc2nsnc2c1[N+](=O)[O-],–,120,–,–,–,–,59,90
C[C@H]1CN([C@@H](C)CO)C(=O)CCCn2nncc2CO[C@@H]1CN(C)C(=O)Nc1ccccc1F,·,·,·,–,–,·,·,·
COCCOC(=O)C1=C(C)NC(C)=C(C(=O)OCCOC)C1/C=C/c1ccccc1OC,–,78,–,–,–,–,–,–
CSc1ccccc1OCc1cc(C(=O)NCc2ccc(C)s2)no1,–,–,–,–,–,–,·,·
O=C(N/N=C/c1ccncc1)c1cc([N+](=O)[O-])cc([N+](=O)[O-])c1,–,85.5,–,–,–,–,–,74.5
Cc1cc(N2CCN(CC(C)(C)O)C[C@@H]2C)ccc1N1CCN(CC(C)(C)O)[C@H](C)C1,·,·,·,–,–,·,·,·
O=C(NCCN1CCOCC1)c1cc([N+](=O)[O-])cc([N+](=O)[O-])c1,–,78.3,–,–,–,–,–,71.9
CCn1c2ccccc2c2cc(NC(=O)c3ccc(C)c([N+](=O)[O-])c3)ccc21,–,77.5,–,–,–,–,87.7,–
O=C(Nc1cccc(-c2nc3ccccc3s2)c1)c1cccs1,–,81.1,–,–,–,–,78.3,–
O=C(NCc1cccnc1)c1ccc(Cl)cc1[N+](=O)[O-],–,77.1,–,–,–,–,–,32.8
Cc1nonc1C(=O)N/N=C/c1ccc([N+](=O)[O-])o1,–,144,–,–,–,–,–,81
SMILES,OX1R antag-1,OX1R antag-2,CHO parental Ca,TAAR1 ag,TAAR1 antag,GPR7 antag,OX1R HTRF confirm,CHO-K1 HTRF
O=C(COC(=O)c1cc(=O)[nH]c2ccccc12)NCc1cccs1,–,–,–,–,–,–,·,·
O=C(Nc1ccc(F)cc1F)C1CCCN1S(=O)(=O)c1cccc2nsnc12 (configuration not stated),–,77,–,–,–,–,59,27
COc1cc(CNCCSc2nnnn2C)cc(Br)c1OCc1ccccc1F,–,95,–,–,–,–,–,–
c1ccc(Oc2nnc(-c3cccs3)c3ccccc23)cc1,–,–,–,–,–,–,·,·
CC(=O)Nc1ccc(S(=O)(=O)Nc2nnc(C)s2)cc1,·,·,·,–,–,·,·,·
COc1ccc(N2C(=O)c3n[nH]c(C(C)C)c3C2c2ccc(F)cc2)cc1 (configuration not stated),·,·,·,–,–,·,·,·
O=C1c2ccccc2S(=O)(=O)c2cc(C(=O)N3CCN(c4ccccc4)CC3)ccc21,–,–,–,–,–,·,·,·
O=C1c2cccc3cc([N+](=O)[O-])cc(c23)C(=O)N1c1nncs1,–,78,–,–,–,·,61,86
Cc1c(C#N)c(O)n(CCO)c(=O)c1N=Nc1ccc(S(N)(=O)=O)cc1,–,160.5,–,–,–,–,63.7,82.6
O=C(NCc1cccnc1)C1CCCN(S(=O)(=O)c2cccc3nsnc23)C1 (configuration not stated),–,89,–,–,–,–,–,32
O=C(CNC(=O)c1cccs1)OCC(=O)c1ccc([N+](=O)[O-])cc1,–,–,–,–,–,–,·,·
OC(Cc1ccccc1Br)c1ncc(-c2ccc(Cl)cc2)[nH]1 (configuration not stated),·,·,·,–,–,·,·,·
CCOC(=O)c1c(C)[nH]c(C(=O)COC(=O)c2cccnc2Cl)c1C,–,–,–,–,–,·,·,·
O=C(NCc1ccc(F)cc1)c1cc(C2CCCCN2C(=O)OCCF)on1 (configuration not stated),·,·,·,–,–,·,·,·
O=C(Nc1ccc2oc(-c3ccccc3)nc2c1)c1cccs1,–,81.7,–,–,–,–,–,–
CCOC(=O)N1CCC(NC(=O)C(NS(=O)(=O)c2cccc3nsnc23)c2ccccc2)CC1 (configuration not stated),–,91.2,–,–,–,–,–,–
Cn1nnc(NC(=O)c2ccc([N+](=O)[O-])cc2Cl)n1,–,94,–,–,–,–,66,53
Cc1cccc(C)c1NC(=O)C(c1ccccc1)N1CCN(C)CC1 (configuration not stated),·,·,·,–,–,·,·,·
C/C(=N\NC(=O)c1cc([N+](=O)[O-])cc([N+](=O)[O-])c1)c1ccco1,–,80.6,–,–,–,–,56.3,89.3
Cc1cc(F)ccc1NCc1cc2c(cc1[N+](=O)[O-])OCO2,–,85,–,–,–,–,–,21
NC(=O)c1cccc2cc3ccccc3cc12,–,76.9,–,–,–,–,–,–
CCOC(=O)N/N=C(/C)c1ccc([N+](=O)[O-])o1,–,93.1,–,–,–,–,–,77.3
Cc1ccc(S(=O)(=O)Nc2nc(-c3ccccc3)cs2)cc1,–,–,–,–,–,–,·,·
